Key:
[1] = biological target: T1, Dihydroorotate dehydrogenase (Plasmodium falciparum, UniProt Q54A96); assay: Inhibition of Plasmodium falciparum DHODH assessed as reduction of 2,6-dichloroindophenol by stopped flow spectroscopy
T1 sequence (Q54A96 whole entry): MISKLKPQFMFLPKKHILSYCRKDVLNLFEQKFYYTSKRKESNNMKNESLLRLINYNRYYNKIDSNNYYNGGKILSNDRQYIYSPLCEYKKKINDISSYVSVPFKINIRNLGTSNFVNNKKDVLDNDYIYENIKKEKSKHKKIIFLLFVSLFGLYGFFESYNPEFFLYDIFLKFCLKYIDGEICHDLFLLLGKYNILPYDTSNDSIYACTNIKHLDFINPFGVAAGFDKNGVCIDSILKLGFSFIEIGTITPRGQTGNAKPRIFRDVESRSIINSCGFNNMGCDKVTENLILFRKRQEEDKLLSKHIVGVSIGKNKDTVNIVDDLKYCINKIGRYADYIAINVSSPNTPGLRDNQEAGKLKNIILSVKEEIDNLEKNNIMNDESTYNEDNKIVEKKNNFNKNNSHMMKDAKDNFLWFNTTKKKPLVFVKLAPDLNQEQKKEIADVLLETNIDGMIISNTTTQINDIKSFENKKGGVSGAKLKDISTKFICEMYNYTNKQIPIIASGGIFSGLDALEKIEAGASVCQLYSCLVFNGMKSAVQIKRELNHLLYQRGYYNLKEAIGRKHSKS
In short: (§1)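 Truncated soluble enzyme expressed in E. coli. Steady-state assay: DCIP (0.12 mM) reduction at 600 nm, 5–10 nM enzyme, 0.2 mM L-dihydroorotate, 0.02 mM CoQD, in 100 mM HEPES pH 8.0, 150 mM NaCl, 10% glycerol, 0.1% Triton, 20°C.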

[2] = test system: Plasmodium falciparum; assay: Antiplasmodial activity against Plasmodium falciparum 3D7 in erythrocytes as [3H]hypoxanthine uptake; assay type: functional, organism-based
In short: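 Parasites grown in RPMI-1640 with 20% human type A+ plasma and 2% (w/v) red blood cells; drug-treated infected erythrocytes assayed for [3H]-hypoxanthine uptake. Triplicate points over a range of inhibitor concentrations; EC50 from fit of % proliferation to a Hill-type equation; reported values average at least 2 independent experiments.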

[3] = biological target: Dihydroorotate dehydrogenase (quinone), mitochondrial (Homo sapiens, UniProt Q02127); assay: Inhibition of human DHODH assessed as reduction of 2,6-dichloroindophenol by stopped flow spectroscopy
In short: as §1, with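 “20°C. CoQ-independent oxidase background subtracted; triplicate points per concentration; IC50 from curve fit, ≥2 experiments.” for “20°C.”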

[4] = test system: Plasmodium falciparum; assay: Antiplasmodial activity against Plasmodium falciparum FCR3 in erythrocytes as [3H]hypoxanthine uptake; conditions: FCR3, 3 h
[5] = test system: Plasmodium falciparum; assay: Antiplasmodial activity against Plasmodium falciparum K1 in erythrocytes as [3H]hypoxanthine uptake; conditions: K1, 3 h
[6] = test system: Plasmodium falciparum; assay: Antiplasmodial activity against Plasmodium falciparum Dd2 in erythrocytes as [3H]hypoxanthine uptake; conditions: Dd2, 3 h
[7] = test system: Plasmodium falciparum; assay: Antiplasmodial activity against Plasmodium falciparum HB3 in erythrocytes as [3H]hypoxanthine uptake; conditions: HB3, 3 h
[8] = test system: Plasmodium falciparum; assay: Antiplasmodial activity against Plasmodium falciparum D6 in erythrocytes as [3H]hypoxanthine uptake; conditions: D6, 3 h
[9] = test system: L1210; assay: Cytotoxicity against mouse L1210 cells

Dihydroorotate dehydrogenase (quinone), mitochondrial, sequence (Q02127 whole entry): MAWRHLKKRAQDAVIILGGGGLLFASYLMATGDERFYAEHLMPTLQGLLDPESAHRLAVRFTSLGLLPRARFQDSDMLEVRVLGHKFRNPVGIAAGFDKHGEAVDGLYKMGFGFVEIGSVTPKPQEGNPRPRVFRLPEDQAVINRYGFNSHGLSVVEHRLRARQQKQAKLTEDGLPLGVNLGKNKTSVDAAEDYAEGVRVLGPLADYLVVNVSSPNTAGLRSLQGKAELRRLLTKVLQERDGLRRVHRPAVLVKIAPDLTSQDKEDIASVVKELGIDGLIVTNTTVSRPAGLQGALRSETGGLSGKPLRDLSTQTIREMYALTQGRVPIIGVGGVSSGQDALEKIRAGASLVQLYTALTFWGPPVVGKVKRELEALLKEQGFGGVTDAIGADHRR

| IC50 [1] | IC50 [2] | IC50 [3] | EC50 [4] | EC50 [5] | EC50 [6] | EC50 [7] | EC50 [8] | Compound | EC50 [9] |
| --- | --- | --- | --- | --- | --- | --- | --- | --- | --- |
| 93000 nM | 35000 nM | > 200000 nM | – | – | – | – | – | Cc1cc(N(Cc2ccccc2)c2ccc3ccccc3c2)n2ncnc2n1 | – |
| 1700 nM | 1600 nM | > 200000 nM | – | – | – | – | – | Cc1cc(Nc2cnc3ccccc3c2)n2ncnc2n1 | – |
| 3000 nM | 16000 nM | > 200000 nM | – | – | – | – | – | Cc1cc(N(C)c2ccc3ccccc3c2)n2ncnc2n1 | – |
| 190 nM | 310 nM | > 200000 nM | – | – | – | – | – | CCc1cc(Nc2ccc3ccccc3c2)n2ncnc2n1 | – |
| – | 79 nM | > 200000 nM | 180 nM | 140 nM | 140 nM | 100 nM | 58 nM | Cc1cc(Nc2ccc3ccccc3c2)n2ncnc2n1 | > 10000 nM |
| 45000 nM | 4400 nM | > 200000 nM | – | – | – | – | – | Cc1cc(Nc2cccc3ccccc23)n2ncnc2n1 | – |
| > 200000 nM | > 50000 nM | > 200000 nM | – | – | – | – | – | Cc1cc(Nc2ccc(C(N)=O)cc2)n2ncnc2n1 | – |
| 2000 nM | 410 nM | > 200000 nM | – | – | – | – | – | Cc1cc(Nc2ccc3c(=O)cc(C)oc3c2)n2ncnc2n1 | – |
| 210 nM | 3300 nM | > 200000 nM | – | – | – | – | – | FC(F)(F)c1cc(Nc2ccc3ccccc3c2)n2ncnc2n1 | – |
| > 100000 nM | > 100000 nM | > 200000 nM | – | – | – | – | – | Cc1cc(Nc2ccccc2)n2ncnc2n1 | – |
| 160 nM | 550 nM | > 200000 nM | – | – | – | – | – | Cc1nc2ncnn2c(Nc2ccc3ccccc3c2)c1C | – |
| 330 nM | 1700 nM | > 200000 nM | – | – | – | – | – | Cc1cc(Nc2cc3ccccc3cc2O)n2ncnc2n1 | – |

| Compound | IC50 [1] | IC50 [2] | IC50 [3] | EC50 [4] | EC50 [5] | EC50 [6] | EC50 [7] | EC50 [8] | EC50 [9] |
| --- | --- | --- | --- | --- | --- | --- | --- | --- | --- |
| Cc1cc(Nc2ccc3cc4ccccc4cc3c2)n2ncnc2n1 | 56 nM | 190 nM | > 200000 nM | – | – | – | – | – | – |
| Cc1cc(Nc2ccc3ncccc3c2)n2ncnc2n1 | 1200 nM | 2200 nM | > 200000 nM | – | – | – | – | – | – |

From ChEMBL document CHEMBL1150779, “Triazolopyrimidine-based dihydroorotate dehydrogenase inhibitors with potent and selective activity against the malaria parasite Plasmodium falciparum” (J Med Chem, 2008)
